# Test results reported in ChEMBL document CHEMBL4033653, “Effect of 1,2,3-triazole salts, non-classical bioisosteres of miltefosine, on Leishmania amazonensis” (Bioorg Med Chem, 2017).
# Activity calls are given as the source filed them. The calls are words filed in the database; no cut-off is given here.
# What was measured:
# Leishmania amazonensis [1] = assay: Antileishmanial activity against Leishmania amazonensis IFLA/BR/1967/PH8 promastigotes after 72 hrs by MTT assay; format: functional
# Peritoneal macrophage = assay: (§1) Cytotoxicity against mouse peritoneal macrophages after 72 hrs by MTT assay; format: cell-based; conditions: peritoneal macrophage, 72 h
# Leishmania amazonensis [2] = assay: Antileishmanial activity against Leishmania amazonensis IFLA/BR/1967/PH8 promastigotes at 2.5 to 20 uM incubated for 72 hrs followed by compound washout measured after 72 hrs by Neubauer chamber method; format: functional
# In short: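 WT promastigotes exposed 72 h at 25 °C and counted; centrifuged, washed twice in PBS, adjusted to 10x10^6 cells/mL in drug-free Warren's medium + 10% serum; after 72 h at 25 °C viable cells counted in Neubauer chamber; three independent experiments in duplicate.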
# Leishmania amazonensis [3] = assay: Induction of lipid inclusions in Leishmania amazonensis IFLA/BR/1967/PH8 promastigotes at 5 uM after 24 hrs by Nile Red satining-based spectrofluorometric analysis; format: functional
# In short: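 WT exponential-phase promastigotes (1x10^7 cells/mL) cultured 24 h at 25 °C, stained with Nile Red, fluorescence read spectrofluorometrically versus untreated; three experiments in triplicate.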
# Leishmania amazonensis [4] = assay: Induction of lipid inclusions in Leishmania amazonensis IFLA/BR/1967/PH8 promastigotes at 2.5 uM after 24 hrs by Nile Red satining-based spectrofluorometric analysis; format: functional
# In short: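 WT (PH8) promastigotes at 1x10^7 cells/mL in exponential phase, cultured 24 h at 25 °C with or without 2.5–20.0 µM. Parasites incubated with Nile Red, then fluorescence measured spectrofluorometrically. Reported as arbitrary fluorescence units versus untreated parasites, mean of three experiments run in triplicate.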
# Leishmania amazonensis [5] = assay: Induction of plasma membrane permeability in Leishmania amazonensis IFLA/BR/1967/PH8 promastigotes form assessed as increase in fluorescence intensity at 20 uM after 24 hrs by PI staining-based spectrofluorometric analysis; format: functional
# In short: (§2)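 Exponential WT promastigotes (1x10^7 cells/mL) treated 24 h at 25 °C; washed, PI 1.0 µg/mL 15 min dark at room temperature; fluorescence 540/600 nm as % increase over untreated; heat-killed cells (65 °C, 10 min) as positive control; three independent experiments.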
# Leishmania amazonensis [6] = assay: Induction of plasma membrane permeability in Leishmania amazonensis IFLA/BR/1967/PH8 promastigotes form assessed as increase in fluorescence intensity at 2.5 to 10 uM after 24 hrs by PI staining-based spectrofluorometric analysis; format: functional; in short: as §2
# Leishmania amazonensis [7] = assay: Induction of morphological changes in Leishmania amazonensis IFLA/BR/1967/PH8 promastigotes assessed as altered parasite shape at 2.5 to 20 uM after 24 hrs by Giemsa staining-based microscopic analysis; format: functional
# In short: (§3)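 Exponential-phase promastigotes (1x10^7 cells/mL) treated 24 h at 25 °C; harvested, resuspended in PBS, smeared, ethanol-fixed, Giemsa-stained and examined by light microscopy.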
# Leishmania amazonensis [8] = assay: Induction of morphological changes in Leishmania amazonensis IFLA/BR/1967/PH8 promastigotes assessed as parasite size reduction at 2.5 to 20 uM after 24 hrs by Giemsa staining-based microscopic analysis; format: functional; in short: as §3
# Leishmania amazonensis [9] = assay: Induction of morphological changes in Leishmania amazonensis IFLA/BR/1967/PH8 promastigotes assessed as rounded cell body at 2.5 to 20 uM after 24 hrs by Giemsa staining-based microscopic analysis; format: functional; in short: as §3
# Leishmania amazonensis [10] = assay: Induction of DNA damage in Leishmania amazonensis IFLA/BR/1967/PH8 promastigotes at 5 to 10 uM after 24 hrs by TUNEL assay; format: functional
# In short: (§4)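 Exponential-phase WT promastigotes (1x10^7 cells/mL) cultured 24 h at 25 °C; DNA fragmentation detected by TUNEL with DAPI counterstain, fluorescence microscopy at 100X.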
# Leishmania amazonensis [11] = assay: Induction of autophagy in Leishmania amazonensis IFLA/BR/1967/PH8 promastigotes at 2.5 to 10 uM after 24 hrs by MDC staining-based fluorometric analysis; format: functional
# In short: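 Exponential WT promastigotes (1x10^7 cells/mL) treated 24 h at 25 °C; washed, adjusted to 10x10^6 cells/mL, 100 µM monodansylcadaverine 1 h dark at 25 °C; fluorescence 335/460 nm versus untreated; three independent experiments.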
# Leishmania amazonensis [12] = assay: Antileishmanial activity against Leishmania amazonensis WHOM/BR/75/Josefa promastigotes transfected with green fluorescent protein after 72 hrs by MTT assay; format: functional
# Leishmania amazonensis [13] = assay: Antileishmanial activity against Leishmania amazonensis IFLA/BR/1967/PH8 promastigotes transfected with red fluorescent protein after 72 hrs by MTT assay; format: functional; conditions: IFLA/BR/1967/PH8, 72 h
# Leishmania amazonensis [14] = assay: Antileishmanial activity against Leishmania amazonensis IFLA/BR/1967/PH8 amastigotes infected in murine macrophages after 72 hrs by fluorometric analysis; format: functional; conditions: IFLA/BR/1967/PH8, 72 h
# Leishmania amazonensis [15] = assay: Antileishmanial activity against Leishmania amazonensis WHOM/BR/75/Josefa amastigotes transfected with green fluorescent protein infected in murine macrophages after 72 hrs by fluorometric analysis; format: functional
# In short: (§5)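 Infected murine macrophages treated 0.78-100.0 µM for 72 h; fluorescence read at 540/600 nm for RFP parasites (PH8) and 485/528 nm for GFP parasites (Josefa strain); IC50 from three independent experiments in duplicate.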
# Leishmania amazonensis [16] = assay: Antileishmanial activity against Leishmania amazonensis IFLA/BR/1967/PH8 amastigotes transfected with red fluorescent protein infected in murine macrophages after 72 hrs by fluorometric analysis; format: functional; conditions: IFLA/BR/1967/PH8, 72 h; in short: as §5
# [17] = as §1; format: cell-based, Peritoneal macrophage; conditions: peritoneal macrophages
# [18] = Selectivity index, ratio of CC50 for mouse peritoneal macrophages to IC50 for Leishmania amazonensis IFLA/BR/1967/PH8 amastigotes
# In short: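 SI = CC50 for mouse peritoneal macrophages / amastigote IC50. […] IC50: WT-infected macrophages treated with 0.78–100.0 µM in sterile water; burden scored by counting amastigotes and infected/uninfected cells in at least 200 macrophages. Three experiments in duplicate.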
# [19] = Selectivity index, ratio of CC50 for mouse peritoneal macrophages to IC50 for Leishmania amazonensis WHOM/BR/75/Josefa amastigotes transfected with green fluorescent protein
# In short: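 SI = CC50 for mouse peritoneal macrophages / GFP amastigote IC50. […] IC50: macrophages infected with GFP-expressing Josefa-strain parasites, treated with 0.78–100.0 µM for 72 h; fluorescence read at 485 nm excitation/528 nm emission. Three experiments in duplicate.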
# [20] = Selectivity index, ratio of CC50 for mouse peritoneal macrophages to IC50 for Leishmania amazonensis IFLA/BR/1967/PH8 amastigotes transfected with red fluorescent protein
# In short: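 SI = CC50 for mouse peritoneal macrophages / RFP amastigote IC50. […] IC50: macrophages infected with RFP-expressing PH8 parasites, treated with 0.78–100.0 µM for 72 h; fluorescence read at 540 nm excitation/600 nm emission. Three experiments in duplicate.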
# Leishmania amazonensis [21] = assay: Induction of ROS accumulation in Leishmania amazonensis IFLA/BR/1967/PH8 promastigotes at 22 uM after 72 hrs by H2DCFDA staining-based fluorometric analysis relative to control; format: functional
# In short: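 WT exponential-phase promastigotes treated at 25 °C; adjusted to 2x10^7 cells in PBS, loaded with H2DCFDA 30 min dark at room temperature; fluorescence 485/528 nm versus untreated; three independent experiments.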
# Leishmania amazonensis [22] = assay: Induction of apoptosis in Leishmania amazonensis IFLA/BR/1967/PH8 promastigotes assessed as early apoptotic population at 44 uM after 24 hrs by Annexin V-FITC/PI staining based flow cytometric analysis (reference value: 5.29%); format: functional
# In short: (§6)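 Exponential-phase WT promastigotes (1x10^7 cells/mL) cultured 24 h at 25 °C; stained annexin V-FITC plus PI, flow cytometry with 10,000 events gated on parasites; quadrant percentages; three independent experiments.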
# Leishmania amazonensis [23] = assay: Induction of apoptosis in Leishmania amazonensis IFLA/BR/1967/PH8 promastigotes assessed as late apoptotic population at 44 uM after 24 hrs by Annexin V-FITC/PI staining based flow cytometric analysis (reference value: 2.62%); format: functional; in short: as §6
# Leishmania amazonensis [24] = assay: Induction of apoptosis in Leishmania amazonensis IFLA/BR/1967/PH8 promastigotes assessed as necrotic population at 44 uM after 24 hrs by Annexin V-FITC/PI staining based flow cytometric analysis (reference value: 0.03%); format: functional; in short: as §6
# Leishmania amazonensis [25] = assay: Induction of DNA damage in Leishmania amazonensis IFLA/BR/1967/PH8 promastigotes at 22 uM after 24 hrs by TUNEL assay; format: functional; in short: as §4
# [26] = Leishmania amazonensis, IFLA/BR/1967/PH8, 72 h
compound,measurement,setting,value
CCCCCCCCCCn1cc(CO)[n+](C)n1 [listing 1 of 2 here],IC50,Leishmania amazonensis [1],14.3 µM
CCCCn1cc(CO)[n+](CCC)n1,IC50,Leishmania amazonensis [1]; [26],> 100 µM
CCCCCCCCCCn1cc(CO)[n+](CCC)n1 [listing 1 of 2 here],IC50,Leishmania amazonensis [1]; [26],0.73 µM
same,CC50,Peritoneal macrophage,4.6 µM
CCCCCCCCCCn1cc(CO)[n+](C)n1 [listing 2 of 2 here],Activity,Leishmania amazonensis [2],Active
same,Activity,Leishmania amazonensis [3],inactive
same,Activity,Leishmania amazonensis [4],inactive
same,Activity,Leishmania amazonensis [5],Active
same,Activity,Leishmania amazonensis [6],inactive
same,Activity,Leishmania amazonensis [7],Active
same,Activity,Leishmania amazonensis [8],Active
same,Activity,Leishmania amazonensis [9],Active
same,Activity,Leishmania amazonensis [10],Active
same,Activity,Leishmania amazonensis [11],inactive
CCCCCCCCCCCCCCCCOP(=O)([O-])OCC[N+](C)(C)C [MILTEFOSINE],IC50,Leishmania amazonensis [1]; [26],22 µM
same,IC50,Leishmania amazonensis [12],13.2 µM
same,IC50,Leishmania amazonensis [13],18.9 µM
same,IC50,Leishmania amazonensis [14],4.2 µM
same,IC50,Leishmania amazonensis [15],6.6 µM
same,IC50,Leishmania amazonensis [16],12.7 µM
same,CC50 at 72 h,[17],144 µM
same,Ratio CC50/IC50,[18],34.2
same,Ratio CC50/IC50,[19],21.7
same,Ratio CC50/IC50,[20],11.3
same,Activity,Leishmania amazonensis [21],66.7%
same,Activity,Leishmania amazonensis [22],53.22%
same,Activity,Leishmania amazonensis [23],12.23%
same,Activity,Leishmania amazonensis [24],7.15%
same,Activity,Leishmania amazonensis [25],Active
CCCCCCn1cc(CO)[n+](C)n1,IC50,Leishmania amazonensis [1]; [26],> 100 µM
CCCCn1cc(CO)[n+](C)n1,IC50,Leishmania amazonensis [1]; [26],> 100 µM
CCCCCCn1cc(CO)[n+](CCC)n1,IC50,Leishmania amazonensis [1]; [26],> 100 µM
CCCCCCCCCCn1cc(CO)[n+](CCC)n1 [listing 2 of 2 here],IC50,Leishmania amazonensis [1],0.7 µM
same,CC50,Peritoneal macrophage,3.9 µM
